Data from ChEMBL document CHEMBL1641392, “Triterpenes from Garcia parviflora. Cytotoxic evaluation of natural and semisynthetic friedelanes” (J Nat Prod, 2010).

Legend:
Format in all cases: functional, cell-based
K562 = experiment: Cytotoxicity against human K562 cells after 48 hrs by sulforhodamine B assay
Summary of the method: (§1)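 Cells (NCI source) in RPMI-1640 with 10% FBS and antibiotics, 37 °C, 5% CO2. Seeded at 5 × 10^4 cells/mL (K562, MCF-7), 7.5 × 10^4 (U251, PC-3, SKLU-1), or 10 × 10^4 (HCT-15). After 24 h, DMSO-dissolved compounds added for 48 h. Fixed with cold TCA, stained with 0.4% SRB, Tris-extracted, read at 515 nm. IC50 from linear regression of dose-response curves.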

U-251 = experiment: Cytotoxicity against human U251 cells after 48 hrs by sulforhodamine B assay; conditions: U-251, 48 h; summary of the method: as §1
MCF7 = experiment: Cytotoxicity against human MCF7 cells after 48 hrs by sulforhodamine B assay; summary of the method: as §1
SK-LU-1 = experiment: Cytotoxicity against human SK-LU-1 cells after 48 hrs by sulforhodamine B assay; summary of the method: as §1
PC-3 = experiment: Cytotoxicity against human PC3 cells after 48 hrs by sulforhodamine B assay; summary of the method: as §1
HCT-15 = experiment: Cytotoxicity against human HCT15 cells after 48 hrs by sulforhodamine B assay; conditions: HCT-15, 48 h; summary of the method: as §1

Structure (SMILES) | Activity (K562) | IC50 (U-251) [µM] | Activity (MCF7) | Activity (SK-LU-1) | Activity (PC-3) | IC50 (HCT-15) [µM]
CC(=O)O[C@H]1CC[C@]2(C)[C@H]3CC[C@]4(C)C(=CC[C@@]5(C(=O)O)CCC(C)(C)C[C@H]54)[C@]3(C)CC[C@H]2C1(C)C [ACETYL ALEURITOLIC ACID] | Not toxic | 8.4 | Not toxic | Not toxic | Not toxic | 
C[C@H]1/C(=N/O)C[C@@H](O)[C@@H]2[C@]1(C)CC[C@H]1[C@@]2(C)CC[C@@]2(C)[C@@H]3CC(C)(C)CC[C@]3(C)CC[C@]12C | Not toxic |  | Not toxic | Not toxic | Not toxic | 
C[C@H]1C(=O)C=C[C@@H]2[C@]1(C)CC[C@H]1[C@@]2(C)CC[C@@]2(C)[C@@H]3CC(C)(C)CC[C@]3(C)CC[C@]12C | Not toxic |  | Not toxic | Not toxic | Not toxic | 
CC(=O)O[C@H]1C[C@@H](OC(C)=O)[C@@H]2[C@](C)(CC[C@H]3[C@@]2(C)CC[C@@]2(C)[C@@H]4CC(C)(C)CC[C@]4(C)CC[C@]32C)[C@H]1C | Not toxic |  | Not toxic | Not toxic | Not toxic | 
C[C@H]1OC(=O)C[C@@H](O)[C@@H]2[C@]1(C)CC[C@H]1[C@@]2(C)CC[C@@]2(C)[C@@H]3CC(C)(C)CC[C@]3(C)CC[C@]12C | Not toxic |  | Not toxic | Not toxic | Not toxic | 
CC(=O)O[C@H]1C[C@@H](O)[C@@H]2[C@](C)(CC[C@H]3[C@@]2(C)CC[C@@]2(C)[C@@H]4CC(C)(C)CC[C@]4(C)CC[C@]32C)[C@H]1C | Not toxic |  | Not toxic | Not toxic | Not toxic | 
C[C@H]1OC(=O)CC[C@@H]2[C@]1(C)CC[C@H]1[C@@]2(C)CC[C@@]2(C)[C@@H]3CC(C)(C)CC[C@]3(C)CC[C@]12C [FRIEDELIN-3,4-LACTONE] | Not toxic | 17.1 | Not toxic | Not toxic | Not toxic | 
C[C@H]1C(=O)CC(=O)[C@@H]2[C@]1(C)CC[C@H]1[C@@]2(C)CC[C@@]2(C)[C@@H]3CC(C)(C)CC[C@]3(C)CC[C@]12C | Not toxic |  | Not toxic | Not toxic | Not toxic | 
CC1(C)CC[C@]2(C)CC[C@]3(C)[C@H]4CC[C@@]5(C)[C@@H](CC[C@H](O)[C@@H]5C(=O)O)[C@]4(C)CC[C@@]3(C)[C@@H]2C1 | Not toxic |  | Not toxic | Not toxic | Not toxic | 
C=C[C@@H]1[C@@](C)([C@@H](C)C(=O)O)CC[C@H]2[C@@]1(C)CC[C@@]1(C)[C@@H]3CC(C)(C)CC[C@]3(C)CC[C@]21C | Not toxic | 36.8 | Not toxic | Not toxic | Not toxic | 
C[C@H]1[C@@H](O)C[C@@H](O)[C@@H]2[C@]1(C)CC[C@H]1[C@@]2(C)CC[C@@]2(C)[C@@H]3CC(C)(C)CC[C@]3(C)CC[C@]12C | Not toxic | 22.8 | Not toxic | Not toxic | Not toxic | 
C[C@H]1C(=O)C[C@@H](O)[C@@H]2[C@]1(C)CC[C@H]1[C@@]2(C)CC[C@@]2(C)[C@@H]3CC(C)(C)CC[C@]3(C)CC[C@]12C | Not toxic |  | Not toxic | Not toxic | Not toxic | 
C[C@H]1NC(=O)C[C@@H](O)[C@@H]2[C@]1(C)CC[C@H]1[C@@]2(C)CC[C@@]2(C)[C@@H]3CC(C)(C)CC[C@]3(C)CC[C@]12C | Not toxic |  | Not toxic | Not toxic | Not toxic | 
CC1(C)CC[C@]2(C)CC[C@]3(C)[C@H]4CC[C@@]5(C)[C@@H](C=CC(=O)[C@@]5(C)O)[C@]4(C)CC[C@@]3(C)[C@@H]2C1 | Not toxic |  | Not toxic | Not toxic | Not toxic | 41.8
